Data published in ChEMBL document CHEMBL1155708, “Isoaurostatin, a novel topoisomerase inhibitor produced by Thermomonospora alba” (J Nat Prod, 2001).
Calls of active or inactive are those of the source. The calls are words filed in the database; no cut-off is given here.

Legend:
Nucleic Acid = assay: Binding affinity to salmon sperm DNA assessed as DNA intercalation by circular dichroism; assay type: nucleic-acid assay; settings: Salmonidae
In short: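 CD spectra recorded in 50 mM Tris-HCl pH 8.0 with 100 mM KCl, 1 mM MgCl2 and salmon sperm DNA (25 µg/mL), inhibitor at 0, 10, 30 and 50 µM; spectral change obtained by subtracting the CD of reagent alone from the CD of DNA plus reagent.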

[1] = target: T1, DNA topoisomerase (Bos taurus) (UniProt A0JN73); assay: Inhibition calf thymus topoisomerase 1 cleavage activity assessed as increase in nicked pBR322 DNA formation after 40 mins by gel electrophoresis
T1 sequence (whole entry): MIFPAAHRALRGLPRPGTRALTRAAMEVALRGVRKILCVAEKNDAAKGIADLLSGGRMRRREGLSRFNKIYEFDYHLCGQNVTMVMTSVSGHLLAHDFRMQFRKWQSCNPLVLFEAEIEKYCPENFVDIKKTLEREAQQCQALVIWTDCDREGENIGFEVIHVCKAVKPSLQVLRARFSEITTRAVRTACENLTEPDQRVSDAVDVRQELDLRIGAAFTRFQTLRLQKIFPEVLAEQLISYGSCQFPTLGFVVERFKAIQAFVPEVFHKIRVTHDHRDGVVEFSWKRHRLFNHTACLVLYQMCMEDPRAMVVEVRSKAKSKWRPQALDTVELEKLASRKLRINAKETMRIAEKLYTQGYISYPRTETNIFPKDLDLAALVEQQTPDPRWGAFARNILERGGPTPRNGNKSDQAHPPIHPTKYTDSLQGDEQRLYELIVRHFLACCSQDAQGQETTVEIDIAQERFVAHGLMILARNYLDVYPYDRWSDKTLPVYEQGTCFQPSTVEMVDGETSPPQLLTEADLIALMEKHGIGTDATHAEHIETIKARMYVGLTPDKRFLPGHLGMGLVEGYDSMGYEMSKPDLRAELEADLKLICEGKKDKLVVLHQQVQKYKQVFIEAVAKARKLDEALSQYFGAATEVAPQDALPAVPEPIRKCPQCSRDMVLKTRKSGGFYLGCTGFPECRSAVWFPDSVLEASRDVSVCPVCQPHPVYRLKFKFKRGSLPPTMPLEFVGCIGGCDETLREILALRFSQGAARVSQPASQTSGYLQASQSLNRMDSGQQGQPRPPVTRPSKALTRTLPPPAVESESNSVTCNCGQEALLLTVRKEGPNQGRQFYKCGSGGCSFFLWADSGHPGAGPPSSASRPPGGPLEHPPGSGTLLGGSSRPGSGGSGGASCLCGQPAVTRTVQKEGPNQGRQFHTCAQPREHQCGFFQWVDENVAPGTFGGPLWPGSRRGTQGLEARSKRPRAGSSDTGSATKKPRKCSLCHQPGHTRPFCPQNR

| Compound | Activity (Nucleic Acid) | Activity [1] |
| --- | --- | --- |
| O=C1Oc2cc(O)ccc2/C1=C\c1ccc(O)cc1 | inactive | inactive |
| COc1cccc2c1C(=O)c1c(O)c3c(c(O)c1C2=O)C[C@@](O)(C(=O)CO)C[C@@H]3O[C@H]1C[C@H](N)[C@H](O)[C@H](C)O1 | Active | – |
| CC[C@@]1(O)C(=O)OCc2c1cc1n(c2=O)Cc2cc3ccccc3nc2-1 | inactive | Active |
